Laboratory results reported in ChEMBL document CHEMBL4765238, “Structure-Based Discovery and Optimization of Benzo[ d]isoxazole Derivatives as Potent and Selective BET Inhibitors for Potential Treatment of Castration-Resistant Prostate Cancer (CRPC)” (J Med Chem, 2018).
Calls of active or inactive are those of the source. The calls are words filed in the database; no cut-off is given here.

Key:
[1] = target: T1, Bromodomain-containing protein 4 (Homo sapiens, UniProt O60885); test: Binding affinity to human recombinant His6-tagged BRD4 bromodomain 1 (N44 to E168 residues) expressed in Escherichia coli BL21 (DE3) cells assessed as dissociation constant incubated for 1 hr by isothermal titration calorimetry
[2] = target: T1, Bromodomain-containing protein 4; test: Binding affinity to human recombinant His6-tagged BRD4 bromodomain 1 (N44 to E168 residues) expressed in Escherichia coli BL21 (DE3) cells assessed as change in melting temperature at 200 uM incubated for 30 mins by SYPRO orange dye based thermal shift assay
Method in brief: (§1)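 Thermal shift assay measuring change in melting temperature of each isolated bromodomain module in the presence of compound versus without.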

[3] = target: T2, Bromodomain-containing protein 9 (Homo sapiens) (UniProt Q9H8M2); test: Binding affinity to human recombinant His6-tagged BRD9 (L14 to Q134 residues) expressed in Escherichia coli BL21 (DE3) cells assessed as change in melting temperature at 200 uM incubated for 30 mins by SYPRO orange dye based thermal shift assay; method in brief: as §1
T2 sequence (whole entry): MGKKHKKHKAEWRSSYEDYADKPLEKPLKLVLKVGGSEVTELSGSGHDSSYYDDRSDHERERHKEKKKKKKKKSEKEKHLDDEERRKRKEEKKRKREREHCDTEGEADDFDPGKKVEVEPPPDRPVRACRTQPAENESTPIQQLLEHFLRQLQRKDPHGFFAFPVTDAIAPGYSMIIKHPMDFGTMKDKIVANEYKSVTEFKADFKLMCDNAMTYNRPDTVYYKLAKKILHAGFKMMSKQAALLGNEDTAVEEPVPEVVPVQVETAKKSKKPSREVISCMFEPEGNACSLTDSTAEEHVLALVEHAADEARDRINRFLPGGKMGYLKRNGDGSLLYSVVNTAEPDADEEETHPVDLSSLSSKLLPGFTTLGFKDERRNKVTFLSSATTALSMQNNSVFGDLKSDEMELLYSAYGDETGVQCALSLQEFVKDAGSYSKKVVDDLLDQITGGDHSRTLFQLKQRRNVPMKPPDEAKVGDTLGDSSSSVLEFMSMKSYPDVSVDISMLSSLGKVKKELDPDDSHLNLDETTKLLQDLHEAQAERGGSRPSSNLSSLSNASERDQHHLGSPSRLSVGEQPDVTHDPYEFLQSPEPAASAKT

[4] = target: Histone acetyltransferase p300 (Homo sapiens) (UniProt Q09472); test: Binding affinity to human recombinant His6-tagged EP300 (A1040 to G1161 residues) expressed in Escherichia coli BL21 (DE3) cells assessed as change in melting temperature at 200 uM incubated for 30 mins by SYPRO orange dye based thermal shift assay; method in brief: as §1
Sequence of Histone acetyltransferase p300 (Homo sapiens) (Q09472 whole entry, the tested form may be a part): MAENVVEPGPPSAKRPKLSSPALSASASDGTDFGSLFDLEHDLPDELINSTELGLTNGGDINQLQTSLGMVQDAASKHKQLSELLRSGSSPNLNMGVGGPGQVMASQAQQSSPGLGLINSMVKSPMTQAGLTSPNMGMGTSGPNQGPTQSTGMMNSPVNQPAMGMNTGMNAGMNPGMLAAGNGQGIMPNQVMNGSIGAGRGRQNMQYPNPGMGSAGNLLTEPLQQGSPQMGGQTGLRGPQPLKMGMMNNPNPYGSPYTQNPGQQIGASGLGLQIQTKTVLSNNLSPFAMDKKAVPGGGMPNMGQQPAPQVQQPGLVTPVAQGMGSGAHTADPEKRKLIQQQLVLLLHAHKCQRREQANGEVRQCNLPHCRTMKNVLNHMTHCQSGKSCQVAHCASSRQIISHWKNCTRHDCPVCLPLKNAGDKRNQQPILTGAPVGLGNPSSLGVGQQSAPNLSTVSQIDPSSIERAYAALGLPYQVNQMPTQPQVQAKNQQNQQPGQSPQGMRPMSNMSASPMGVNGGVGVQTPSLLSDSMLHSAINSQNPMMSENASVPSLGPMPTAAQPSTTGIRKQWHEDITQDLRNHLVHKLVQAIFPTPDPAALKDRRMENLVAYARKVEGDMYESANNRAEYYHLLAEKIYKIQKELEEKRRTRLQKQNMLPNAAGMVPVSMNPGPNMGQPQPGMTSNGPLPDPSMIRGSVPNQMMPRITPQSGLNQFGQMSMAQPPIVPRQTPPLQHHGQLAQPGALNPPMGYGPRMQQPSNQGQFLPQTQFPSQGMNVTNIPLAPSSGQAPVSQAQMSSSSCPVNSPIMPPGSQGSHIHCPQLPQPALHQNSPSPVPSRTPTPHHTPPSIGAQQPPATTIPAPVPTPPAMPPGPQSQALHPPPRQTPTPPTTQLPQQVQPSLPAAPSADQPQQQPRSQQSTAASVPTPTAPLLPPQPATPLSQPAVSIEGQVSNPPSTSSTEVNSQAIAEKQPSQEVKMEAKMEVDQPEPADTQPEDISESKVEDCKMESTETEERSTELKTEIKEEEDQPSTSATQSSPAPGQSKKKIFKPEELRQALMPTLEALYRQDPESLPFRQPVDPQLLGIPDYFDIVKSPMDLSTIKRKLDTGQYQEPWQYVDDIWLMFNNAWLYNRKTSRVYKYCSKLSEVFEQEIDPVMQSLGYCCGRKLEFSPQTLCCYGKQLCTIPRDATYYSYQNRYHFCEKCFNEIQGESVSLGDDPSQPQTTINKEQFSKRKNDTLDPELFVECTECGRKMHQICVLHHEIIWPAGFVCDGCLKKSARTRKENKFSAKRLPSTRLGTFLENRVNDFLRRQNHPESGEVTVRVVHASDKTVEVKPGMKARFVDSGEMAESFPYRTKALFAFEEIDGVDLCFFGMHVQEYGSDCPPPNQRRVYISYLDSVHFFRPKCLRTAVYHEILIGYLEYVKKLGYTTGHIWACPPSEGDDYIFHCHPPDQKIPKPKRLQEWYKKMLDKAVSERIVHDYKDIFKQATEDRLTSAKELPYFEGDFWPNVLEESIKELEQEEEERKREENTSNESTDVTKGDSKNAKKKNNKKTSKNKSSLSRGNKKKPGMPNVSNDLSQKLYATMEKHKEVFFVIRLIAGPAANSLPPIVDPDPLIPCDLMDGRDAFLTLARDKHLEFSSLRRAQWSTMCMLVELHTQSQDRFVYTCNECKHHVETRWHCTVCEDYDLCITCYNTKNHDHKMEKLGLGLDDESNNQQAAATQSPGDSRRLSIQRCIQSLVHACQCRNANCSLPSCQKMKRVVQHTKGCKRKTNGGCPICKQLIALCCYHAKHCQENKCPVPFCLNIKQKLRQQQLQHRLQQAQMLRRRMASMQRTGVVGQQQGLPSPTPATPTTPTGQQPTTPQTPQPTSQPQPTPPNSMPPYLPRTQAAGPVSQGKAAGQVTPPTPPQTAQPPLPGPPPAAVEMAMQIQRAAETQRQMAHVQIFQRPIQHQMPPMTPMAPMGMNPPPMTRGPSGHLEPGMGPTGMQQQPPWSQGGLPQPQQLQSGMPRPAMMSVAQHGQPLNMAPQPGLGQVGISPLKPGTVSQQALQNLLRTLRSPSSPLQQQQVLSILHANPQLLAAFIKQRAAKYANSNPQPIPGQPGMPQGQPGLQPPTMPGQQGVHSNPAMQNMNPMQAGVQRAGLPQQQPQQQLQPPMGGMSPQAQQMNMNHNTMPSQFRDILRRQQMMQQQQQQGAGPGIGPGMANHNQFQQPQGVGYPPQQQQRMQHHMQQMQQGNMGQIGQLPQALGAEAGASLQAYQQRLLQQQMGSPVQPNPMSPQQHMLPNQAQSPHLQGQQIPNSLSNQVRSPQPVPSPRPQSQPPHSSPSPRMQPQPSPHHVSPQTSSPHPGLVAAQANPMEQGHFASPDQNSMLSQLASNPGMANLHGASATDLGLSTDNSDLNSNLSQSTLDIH

[5] = target: CREB-binding protein (Homo sapiens) (UniProt Q92793); test: Binding affinity to human recombinant His6-tagged CREBBP (R1081 to G1197 residues) expressed in Escherichia coli BL21 (DE3) cells assessed as change in melting temperature at 200 uM incubated for 30 mins by SYPRO orange dye based thermal shift assay; method in brief: as §1
Sequence of CREB-binding protein (Homo sapiens) (Q92793 2-2442 limits assumed): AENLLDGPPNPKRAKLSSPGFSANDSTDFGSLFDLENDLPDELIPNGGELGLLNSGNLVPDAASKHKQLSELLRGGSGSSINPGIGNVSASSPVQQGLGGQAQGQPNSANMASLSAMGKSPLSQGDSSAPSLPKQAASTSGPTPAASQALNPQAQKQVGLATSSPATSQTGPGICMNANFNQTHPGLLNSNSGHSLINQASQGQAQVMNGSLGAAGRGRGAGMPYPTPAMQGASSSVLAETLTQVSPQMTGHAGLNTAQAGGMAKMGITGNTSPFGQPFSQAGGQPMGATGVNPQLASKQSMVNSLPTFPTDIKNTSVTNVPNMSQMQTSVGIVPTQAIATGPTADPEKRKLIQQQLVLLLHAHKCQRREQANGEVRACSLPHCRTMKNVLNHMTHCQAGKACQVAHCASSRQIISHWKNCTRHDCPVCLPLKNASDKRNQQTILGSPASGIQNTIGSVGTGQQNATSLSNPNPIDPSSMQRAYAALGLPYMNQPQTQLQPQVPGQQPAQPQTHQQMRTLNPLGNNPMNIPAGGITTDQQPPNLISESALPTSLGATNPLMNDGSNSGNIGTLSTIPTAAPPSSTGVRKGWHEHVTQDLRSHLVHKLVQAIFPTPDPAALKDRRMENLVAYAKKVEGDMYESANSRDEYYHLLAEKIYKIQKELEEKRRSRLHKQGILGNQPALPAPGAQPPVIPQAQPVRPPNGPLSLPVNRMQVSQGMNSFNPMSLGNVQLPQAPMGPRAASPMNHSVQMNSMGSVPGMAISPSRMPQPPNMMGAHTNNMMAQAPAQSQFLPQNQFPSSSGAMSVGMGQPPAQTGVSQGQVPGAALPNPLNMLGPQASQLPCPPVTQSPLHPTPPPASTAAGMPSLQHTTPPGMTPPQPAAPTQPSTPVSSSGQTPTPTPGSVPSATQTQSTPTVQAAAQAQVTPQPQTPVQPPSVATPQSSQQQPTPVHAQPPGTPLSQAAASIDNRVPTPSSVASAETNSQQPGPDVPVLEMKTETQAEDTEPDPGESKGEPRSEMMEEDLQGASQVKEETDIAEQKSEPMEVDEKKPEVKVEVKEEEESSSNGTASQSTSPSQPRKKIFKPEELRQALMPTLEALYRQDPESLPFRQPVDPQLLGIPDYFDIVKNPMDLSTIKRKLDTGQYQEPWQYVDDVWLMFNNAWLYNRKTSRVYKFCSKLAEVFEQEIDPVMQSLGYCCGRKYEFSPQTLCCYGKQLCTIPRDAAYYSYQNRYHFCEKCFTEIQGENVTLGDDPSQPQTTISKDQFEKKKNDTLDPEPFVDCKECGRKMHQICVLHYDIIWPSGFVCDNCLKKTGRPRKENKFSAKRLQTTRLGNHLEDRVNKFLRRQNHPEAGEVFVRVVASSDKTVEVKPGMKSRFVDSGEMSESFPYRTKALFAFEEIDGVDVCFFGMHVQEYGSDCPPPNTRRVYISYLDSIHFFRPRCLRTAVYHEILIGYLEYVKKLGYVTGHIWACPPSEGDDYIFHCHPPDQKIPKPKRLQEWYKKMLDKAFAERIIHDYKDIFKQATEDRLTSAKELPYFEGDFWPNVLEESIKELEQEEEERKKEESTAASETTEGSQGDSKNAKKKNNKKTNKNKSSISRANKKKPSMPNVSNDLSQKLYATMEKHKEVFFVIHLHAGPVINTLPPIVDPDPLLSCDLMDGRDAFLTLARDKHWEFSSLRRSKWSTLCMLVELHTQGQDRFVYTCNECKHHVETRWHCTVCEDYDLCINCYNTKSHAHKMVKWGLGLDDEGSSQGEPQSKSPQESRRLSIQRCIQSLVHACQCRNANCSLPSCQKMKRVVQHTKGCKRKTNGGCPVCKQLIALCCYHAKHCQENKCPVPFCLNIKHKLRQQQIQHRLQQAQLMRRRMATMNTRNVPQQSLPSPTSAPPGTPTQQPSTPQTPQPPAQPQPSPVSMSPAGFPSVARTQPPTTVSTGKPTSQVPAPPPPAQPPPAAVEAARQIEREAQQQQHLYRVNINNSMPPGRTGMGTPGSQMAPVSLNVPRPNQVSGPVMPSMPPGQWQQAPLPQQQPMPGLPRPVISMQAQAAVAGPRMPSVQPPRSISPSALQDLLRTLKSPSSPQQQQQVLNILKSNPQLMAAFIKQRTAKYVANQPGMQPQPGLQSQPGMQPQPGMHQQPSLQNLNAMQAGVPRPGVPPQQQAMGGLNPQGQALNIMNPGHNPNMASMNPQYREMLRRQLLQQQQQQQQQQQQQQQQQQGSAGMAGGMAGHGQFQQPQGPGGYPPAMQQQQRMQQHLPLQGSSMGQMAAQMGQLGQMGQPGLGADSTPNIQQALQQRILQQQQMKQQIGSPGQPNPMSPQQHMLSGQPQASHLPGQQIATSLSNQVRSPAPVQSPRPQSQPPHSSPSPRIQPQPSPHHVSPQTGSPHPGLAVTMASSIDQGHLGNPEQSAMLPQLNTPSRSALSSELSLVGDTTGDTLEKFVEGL

[6] = test system: VCaP; test: Antiproliferative activity against AR-positive human VCaP cells assessed as reduction in cell viability incubated for 144 hrs by cell-titer glo assay; type: functional, cell-based
Method in brief: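 Prostate cancer cells treated across a concentration range; viability read by CellTiter-Glo luminescence; experiments in triplicate; IC50 derived from the dose–response curves.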

[7] = test system: MCF7; test: Antiproliferative activity against human MCF-7 cells assessed as reduction in cell viability incubated for 96 hrs by cell-titer glo assay; type: functional, cell-based; conditions: MCF7, 96 h
[8] = test system: U2OS; test: Antiproliferative activity against human U2OS cells assessed as reduction in cell viability incubated for 72 hrs by cell-titer glo assay; type: functional, cell-based
[9] = test system: NCI-H1975; test: Antiproliferative activity against human NCI-H1975 cells assessed as reduction in cell viability incubated for 72 hrs by cell-titer glo assay; type: functional, cell-based; conditions: NCI-H1975, 72 h
[10] = test system: CWR22R; test: Inhibition of colony formation in human 22Rv1 cells incubated for 14 days by crystal violet staining based assay; type: functional, cell-based; conditions: dose 0.5-2 µM, time 14.0 day
Method in brief: (§2)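 22Rv1 cells cultured with vehicle (DMSO) or compound at 0.5, 1.0 or 2.0 µM for 14 days, then stained and colonies assessed.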

[11] = test system: LNCaP; test: Inhibition of BET bromodomain in human LNCaP cells assessed as suppression of PSA mRNA expression at 5 uM incubated for 48 hrs by SYBR green dye based qRT-PCR analysis; type: cell-based
Method in brief: (§3)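 LNCaP or VCaP cells exposed to vehicle (DMSO) or compound at 5 µM for 48 h; mRNA levels measured by qRT-PCR; mean ± s.e.m., n = 3; two-tailed Student's t-test.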

[12] = test system: LNCaP; test: Inhibition of BET bromodomain in human LNCaP cells assessed as suppression of Myc mRNA expression at 5 uM incubated for 48 hrs by SYBR green dye based qRT-PCR analysis; type: cell-based; method in brief: as §3
[13] = test system: VCaP; test: Inhibition of BET bromodomain in human VCaP cells assessed as suppression of ERG mRNA expression at 5 uM incubated for 48 hrs by SYBR green dye based qRT-PCR analysis; type: cell-based; method in brief: as §3
[14] = test system: VCaP; test: Inhibition of BET bromodomain in human VCaP cells assessed as suppression of full-length androgen receptor mRNA expression at 5 uM incubated for 48 hrs by SYBR green dye based qRT-PCR analysis; type: cell-based; method in brief: as §3
[15] = Cmax in Sprague-Dawley rat at 2 mg/kg, iv by LC/MS analysis; type: ADME, organism-based; parameters: route intravenous, dose 2 mg/kg; conditions: in vivo
Method in brief: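 Sprague-Dawley rats dosed iv at 2 mg/kg (a separate oral arm received 10 mg/kg); plasma exposure parameters derived from the concentration–time profile.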

[16] = test system: LNCaP C4-2B; test: Antitumor activity against human LNCaP C4-2B cells xenografted in CB17/IcrHSD-Prkdc-SCID mouse assessed as tumor growth inhibition at 50 mg/kg, ip administered 5 times per week for 25 days by caliper analysis; type: functional; conditions: 600 h, time 25 day, read-out: TGI
Method in brief: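 C4-2B cells xenografted in mice; once tumours reached about 100 mm3, mice were randomized and given vehicle or compound at 50 mg/kg i.p. five times per week for 25 days; tumour volume (mean ± s.e.m.) and body weight tracked.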

[17] = test system: LNCaP C4-2B; test: Inhibition of colony formation in human LNCaP C4-2B cells at 0.5 uM incubated for 14 days by crystal violet staining based assay; type: functional, cell-based; conditions: time 14.0 day
Method in brief: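 C4-2B cells cultured with vehicle (DMSO) or compound at 0.5, 1.0 or 2.0 μM for 14 days, then colonies stained and counted against vehicle.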

[18] = test system: CWR22R; test: Inhibition of colony formation in human 22Rv1 cells at 0.5 uM incubated for 14 days by crystal violet staining based assay; type: functional, cell-based; conditions: time 14.0 day; method in brief: as §2
[19] = Toxicity in CB17/IcrHSD-Prkdc-SCID mouse xenografted with human LNCaP C4-2B cells assessed as effect on body weight at 50 mg/kg, ip administered 5 times per week for 25 days; type: organism-based; conditions: in vivo, 600 h, time 25 day
Method in brief: (§4)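 C4-2B xenograft mice randomized once tumors reached about 100 mm3. Vehicle or compound given i.p. at 50 mg/kg, five times per week, over a 25-day treatment period. Tolerability judged from body weight, tracked across treatment days, and from general behaviour.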

[20] = Toxicity in CB17/IcrHSD-Prkdc-SCID mouse xenografted with human LNCaP C4-2B cells assessed as effect on animal behaviour at 50 mg/kg, ip administered 5 times per week for 25 days; type: organism-based; conditions: in vivo, 600 h, time 25 day; method in brief: as §4

Kd [1] [nM] | ΔTm [2] [°C] | ΔTm [3] [°C] | ΔTm [4] [°C] | ΔTm [5] [°C] | IC50 [6] [nM] | IC50 [7] [nM] | IC50 [8] [nM] | IC50 [9] [nM] | Cmax [15] [ng/mL] | Compound | inhibition [10] | inhibition [11] | inhibition [12] | inhibition [13] | inhibition [14] | inhibition in vivo at 50 mg/kg [16] [%] | inhibition [17] | inhibition [18] | Activity [19] | Activity [20]
82 | 9.8 | -0.9 | 2 | 1.4 | 630 | 1000 | > 5000 | 2500 | 1390 | COc1cc2onc(C)c2cc1NS(=O)(=O)c1cc(Br)ccc1OC | Dose-dependent effect | Active | Active | Active | Active | 70 | Active | Active | Non-Toxic | Non-Toxic
159 | 9.2 | -0.9 | -0.3 | 0 | 500 |  |  |  |  | Cc1noc2c(Br)cc(-c3nc4ccc(N5CCOCC5)cc4n3CC3CCCCC3)cc12 |  |  |  |  |  |  |  |  |  | 
81 | 9.9 | -0.8 | 0.3 | 0.3 | 290 | 1000 | > 5000 | > 5000 | 807 | Cc1noc2ccc(-c3nc4ccc(N5CCOC[C@@H]5C)cc4n3CC3CCCCC3)cc12 | Dose-dependent effect | Active | Active | Active | Active | 51 | Active | Active | Non-Toxic | Non-Toxic
164 | 9.2 | -0.8 | 2.3 | 2.1 | 3020 |  |  |  |  | CNc1cc2onc(C)c2cc1NS(=O)(=O)c1cc(Br)ccc1OC |  |  |  |  |  |  |  |  |  | 
